# The source made the active and inactive calls. No cut-off for these calls is given here.
# What was measured:
# [1] = target: T1, Peroxisome proliferator-activated receptor alpha (Homo sapiens, UniProt Q07869); experiment: Agonist activity at Gal4-fussed PPARalpha expressed in human HEK293 cells by reporter gene assay; format: functional, cell-based
# T1 sequence (Q07869 whole entry): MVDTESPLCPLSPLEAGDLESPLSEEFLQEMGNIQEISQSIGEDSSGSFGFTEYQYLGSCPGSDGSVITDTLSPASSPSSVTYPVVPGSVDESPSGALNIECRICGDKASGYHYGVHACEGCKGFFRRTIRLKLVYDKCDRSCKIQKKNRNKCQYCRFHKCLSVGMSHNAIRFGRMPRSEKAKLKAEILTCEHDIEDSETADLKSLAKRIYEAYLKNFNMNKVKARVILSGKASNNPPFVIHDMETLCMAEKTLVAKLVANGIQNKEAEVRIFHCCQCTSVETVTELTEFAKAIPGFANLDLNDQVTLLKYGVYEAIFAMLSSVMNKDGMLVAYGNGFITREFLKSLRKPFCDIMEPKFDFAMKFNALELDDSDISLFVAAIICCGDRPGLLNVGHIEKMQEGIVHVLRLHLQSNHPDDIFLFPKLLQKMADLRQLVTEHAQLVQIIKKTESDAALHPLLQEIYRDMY
# Method in brief: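 Transient transfection of HEK-293 cells with PPAR-GAL4 chimeric receptor plus reporter. EC50 is the molar concentration giving 50% of maximal reporter activity; racemates tested as such.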
# [2] = target: T2, Peroxisome proliferator-activated receptor delta (Homo sapiens, UniProt Q03181); experiment: Agonist activity at Gal4-fussed PPARdelta expressed in human HEK293 cells by reporter gene assay; format: functional, cell-based
# T2 sequence (Q03181 whole entry): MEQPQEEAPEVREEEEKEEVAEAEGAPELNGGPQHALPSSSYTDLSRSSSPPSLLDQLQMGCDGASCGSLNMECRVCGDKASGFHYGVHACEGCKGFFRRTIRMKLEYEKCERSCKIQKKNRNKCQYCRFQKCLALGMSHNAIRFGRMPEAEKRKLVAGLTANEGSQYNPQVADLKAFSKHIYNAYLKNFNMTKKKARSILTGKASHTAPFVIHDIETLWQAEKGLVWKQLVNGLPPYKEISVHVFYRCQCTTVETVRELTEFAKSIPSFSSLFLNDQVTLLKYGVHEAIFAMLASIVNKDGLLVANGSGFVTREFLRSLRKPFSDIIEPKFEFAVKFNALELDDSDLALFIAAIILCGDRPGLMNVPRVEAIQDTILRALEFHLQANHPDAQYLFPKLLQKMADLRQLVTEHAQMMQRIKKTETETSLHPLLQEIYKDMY
# [3] = target: T3, Peroxisome proliferator-activated receptor gamma (Homo sapiens, UniProt P37231); experiment: Agonist activity at Gal4-fussed PPARgamma expressed in human HEK293 cells by reporter gene assay; format: functional, cell-based
# T3 sequence (P37231 whole entry): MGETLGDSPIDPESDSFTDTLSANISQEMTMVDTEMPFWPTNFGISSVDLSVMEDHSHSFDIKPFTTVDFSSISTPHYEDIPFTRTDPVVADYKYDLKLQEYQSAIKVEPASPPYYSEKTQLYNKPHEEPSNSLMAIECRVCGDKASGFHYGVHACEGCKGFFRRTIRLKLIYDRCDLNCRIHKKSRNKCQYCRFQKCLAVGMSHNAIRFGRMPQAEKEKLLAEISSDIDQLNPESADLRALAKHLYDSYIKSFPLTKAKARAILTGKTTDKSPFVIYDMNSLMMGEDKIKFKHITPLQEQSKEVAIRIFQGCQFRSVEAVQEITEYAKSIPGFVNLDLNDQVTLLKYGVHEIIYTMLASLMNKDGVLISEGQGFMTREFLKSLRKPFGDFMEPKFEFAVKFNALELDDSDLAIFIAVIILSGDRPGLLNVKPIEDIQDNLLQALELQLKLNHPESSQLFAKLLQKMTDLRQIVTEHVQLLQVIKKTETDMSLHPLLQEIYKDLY
# [4] = Selectivity ratio EC50 for Gal4-fussed PPARdelta to EC50 for Gal4-fussed PPARalpha
# [5] = tested on: Rattus norvegicus; experiment: Protection against nonalcoholic steatohepatitis progression in 4 weeks choline deficient high-fat diet fed methemoglobinemic Wistar rat assessed as prevention of liver atrophy formation at 1 mg/kg/day, ip administered for 6 weeks by hematoxylin and eosin staining in presence of 40 mg/kg/day, ip of sodium nitrite; format: functional, organism-based
# Method in brief: (§1)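 Rats fed CDHF diet from 6 weeks of age for 4 weeks, then kept on CDHF over a 6-week period with daily ip NaNO2 40 mg/kg to cause methemoglobinemia; treated group also got compound 1 mg/kg/day. Controls were normal chow, CDHF alone and NASH. Housed singly, 12-h light-dark cycle, food and water ad libitum. Endpoints taken at study end.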
# [6] = tested on: Rattus norvegicus; experiment: Protection against nonalcoholic steatohepatitis progression in 4 weeks choline deficient high-fat diet fed methemoglobinemic Wistar rat assessed as prevention of nodule formation in liver at 1 mg/kg/day, ip administered for 6 weeks by hematoxylin and eosin staining in presence of 40 mg/kg/day, ip of sodium nitrite; format: functional, organism-based; method in brief: as §1
# [7] = tested on: Rattus norvegicus; experiment: Protection against nonalcoholic steatohepatitis progression in 4 weeks choline deficient high-fat diet fed methemoglobinemic Wistar rat assessed as effect on features of fatty liver at 1 mg/kg/day, ip administered for 6 weeks by hematoxylin and eosin staining in presence of 40 mg/kg/day, ip of sodium nitrite; format: functional, organism-based; method in brief: as §1
# [8] = tested on: Rattus norvegicus; experiment: Protection against nonalcoholic steatohepatitis progression in 4 weeks choline deficient high-fat diet fed methemoglobinemic Wistar rat assessed as prevention of liver fibrosis at 1 mg/kg/day, ip administered for 6 weeks by Masson Trichrome staining in presence of 40 mg/kg/day, ip of sodium nitrite; format: functional, organism-based; method in brief: as §1
# [9] = tested on: Rattus norvegicus; experiment: Protection against nonalcoholic steatohepatitis progression in 4 weeks choline deficient high-fat diet fed methemoglobinemic Wistar rat assessed as prevention of liver necrosis at 1 mg/kg/day, ip administered for 6 weeks by Masson Trichrome staining in presence of 40 mg/kg/day, ip of sodium nitrite; format: functional, organism-based; method in brief: as §1
# [10] = tested on: Rattus norvegicus; experiment: Protection against nonalcoholic steatohepatitis progression in 4 weeks choline deficient high-fat diet fed methemoglobinemic Wistar rat assessed as increase of aspartate amino transferase level at 1 mg/kg/day, ip administered for 6 weeks in presence of 40 mg/kg/day, ip of sodium nitrite; format: functional, organism-based; method in brief: as §1
# [11] = tested on: Rattus norvegicus; experiment: Protection against nonalcoholic steatohepatitis progression in 4 weeks choline deficient high-fat diet fed methemoglobinemic Wistar rat assessed as increase of alanine transaminase level at 1 mg/kg/day, ip administered for 6 weeks in presence of 40 mg/kg/day, ip of sodium nitrite; format: functional, organism-based; method in brief: as §1
# [12] = tested on: Rattus norvegicus; experiment: Protection against nonalcoholic steatohepatitis progression in 4 weeks choline deficient high-fat diet fed methemoglobinemic Wistar rat assessed as increase of alkaline phosphatase level at 1 mg/kg/day, ip administered for 6 weeks in presence of 40 mg/kg/day, ip of sodium nitrite; format: functional, organism-based; method in brief: as §1
# [13] = tested on: Rattus norvegicus; experiment: Protection against nonalcoholic steatohepatitis progression in 4 weeks choline deficient high-fat diet fed methemoglobinemic Wistar rat assessed as increase of liver function at 1 mg/kg/day, ip administered for 6 weeks in presence of 40 mg/kg/day, ip of sodium nitrite; format: functional, organism-based; method in brief: as §1
EC50 [1],EC50 [2],EC50 [3],Compound,further results
3600 nM,> 10000 nM,> 10000 nM,CCC(Cc1ccc(OC)c(CNC(=O)c2ccccc2Oc2ccccc2)c1)C(=O)O (racemic),–
–,–,> 10000 nM,CCC(Cc1ccc(OC)c(CNC(=O)c2ccccc2)c1)C(=O)O (racemic),–
52 nM,1400 nM,460 nM,CCC(Cc1ccc(OC)c(CNC(=O)c2ccc(OCc3ccccc3)cc2)c1)C(=O)O (racemic),–
74 nM,4100 nM,710 nM,CCC(Cc1ccc(OC)c(CNC(=O)c2cccc(-c3ccccc3)c2)c1)C(=O)O (racemic),–
7.6 nM,–,340 nM,CCC(Cc1ccc(OC)c(CNC(=O)c2ccc(-c3ccccc3)cc2)c1)C(=O)O (racemic),–
8.8 nM,120 nM,820 nM,CCC(Cc1ccc(OC)c(CNC(=O)c2ccc(Oc3ccccc3)cc2)c1)C(=O)O (racemic),–
3600 nM,> 10000 nM,> 10000 nM,CCC(Cc1ccc(OC)c(CNC(=O)c2ccccc2-c2ccccc2)c1)C(=O)O (racemic),–
41 nM,4800 nM,4600 nM,CCC(Cc1ccc(OC)c(CNC(=O)c2cccc(Oc3ccccc3)c2)c1)C(=O)O (racemic),–

# The next lines start with the molecule.
Compound,EC50 [1],EC50 [2],EC50 [3],further results
CCC(Cc1ccc(OC)c(CNC(=O)c2ccc(OCCc3ccccc3)cc2)c1)C(=O)O (racemic),60 nM,1400 nM,780 nM,–
CCC(Cc1ccc(OC)c(CNC(=O)c2ccc(C)cc2)c1)C(=O)O (racemic),–,360 nM,9600 nM,–
CCC(Cc1ccc(OC)c(CNC(=O)c2ccc(OC(F)(F)F)cc2)c1)C(=O)O (racemic),12 nM,110 nM,4400 nM,–
CC[C@@H](Cc1ccc(OC)c(CNC(=O)c2ccc(Oc3ccc(Cl)cc3)cc2)c1)C(=O)O,15 nM,580 nM,830 nM,–
CC[C@@H](Cc1ccc(OC)c(CNC(=O)c2ccc(Oc3ccc(Br)cc3)cc2)c1)C(=O)O,29 nM,800 nM,990 nM,–
CC[C@@H](Cc1ccc(OC)c(CNC(=O)c2ccc(Oc3ccc(F)cc3)cc2)c1)C(=O)O,5 nM,300 nM,920 nM,Ratio EC50 [4]: 25; Activity [5]: Active; Activity [6]: Active; Activity [7]: inactive; Activity [8]: Active; Activity [9]: Active; Activity [10]: Active; Activity [11]: Active; Activity [12]: Active; Activity [13]: Active
